Laboratory results: ChEMBL document CHEMBL1135884 (J Med Chem, 2002)

Key:
[1] = target: T1, Serine protease 1 (Bos taurus, UniProt P00760); assay: Inhibitory concentration against bovine trypsin
T1 sequence (P00760 whole entry): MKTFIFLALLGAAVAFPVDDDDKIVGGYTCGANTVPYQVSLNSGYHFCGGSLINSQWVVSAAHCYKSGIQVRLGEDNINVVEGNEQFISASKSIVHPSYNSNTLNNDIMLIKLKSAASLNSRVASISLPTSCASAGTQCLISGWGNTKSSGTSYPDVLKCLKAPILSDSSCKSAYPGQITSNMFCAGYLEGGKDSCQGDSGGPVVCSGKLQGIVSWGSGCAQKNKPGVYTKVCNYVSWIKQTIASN

[2] = target: T2, Coagulation factor X (Homo sapiens, UniProt P00742); assay: Inhibitory concentration against human Coagulation factor Xa (fXa)
T2 sequence (P00742 41-179 limits assumed): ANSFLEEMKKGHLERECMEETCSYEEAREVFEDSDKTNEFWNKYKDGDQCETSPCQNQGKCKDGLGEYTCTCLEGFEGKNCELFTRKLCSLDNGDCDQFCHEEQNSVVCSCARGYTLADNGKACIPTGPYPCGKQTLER
T2 sequence (P00742 235-488 limits assumed): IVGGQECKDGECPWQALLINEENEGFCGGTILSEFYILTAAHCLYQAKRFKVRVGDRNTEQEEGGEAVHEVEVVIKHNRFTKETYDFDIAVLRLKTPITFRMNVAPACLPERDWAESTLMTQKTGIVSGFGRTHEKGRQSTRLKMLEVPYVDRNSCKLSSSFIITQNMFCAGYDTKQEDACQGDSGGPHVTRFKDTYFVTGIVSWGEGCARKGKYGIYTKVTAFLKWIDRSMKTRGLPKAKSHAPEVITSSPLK

[3] = target: Prothrombin (Homo sapiens, UniProt P00734); assay: Inhibitory concentration against thrombin.
[4] = target: T2, Coagulation factor X; assay: Inhibitory concentration against human Coagulation factor Xa(fXa)
In short: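 4-Nitroaniline release was read by absorbance at 405 nm. Inhibitors were prepared as 40 mM DMSO stocks and tested at 500, 50 and 5 µM. Km and Ki were obtained by nonlinear regression, with known factor Xa inhibitors as reference.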

Row | Compound | Ki [1] [nM] | Ki [2] [nM] | Ki [3] [nM] | Ki [4] [nM]
1 | N=C(N)c1cccc(C(=O)N[C@@H](C(=O)OCCC2CCN(C(=N)N)CC2)c2ccccc2)c1 | 1600 | 26 | – | –
2 | N=C(N)c1cccc(C(=O)N[C@@H](C(=O)N2CCN(c3ccc(Cl)cc3)CC2)c2ccccc2)c1 | 1700 | – | 1600 | 16
3 | N=C(N)c1ccccc1 [BENZAMIDINE] | – | 200 | – | –
4 | N=C(N)c1cccc(C(=O)NCC(=O)NCC2CCC(CN)CC2)c1 (configuration not stated) | 14000 | – | – | –
5 | CC(=N)N1CCC(Oc2ccc(N(Cc3ccc4ccc(C(=N)N)cc4c3)S(=O)(=O)CC(=O)O)cc2)CC1 [YM-60828] | 159 | – | – | –
6 | N=C(N)c1cccc(C(=O)N[C@@H](C(=O)N2CCC(C(=O)c3ccccc3)CC2)c2ccccc2)c1 | 980 | – | – | –
7 | N=C(N)c1cccc(C(=O)N[C@@H](C(=O)NCC2CCC(CN)CC2)c2ccccc2)c1 (some centres not stated) | 7400 | – | – | –
8 | CCOC(=O)[C@@H](Cc1ccc2ccccc2c1)NC(=O)c1cccc(C(=N)N)c1 | 12500 | 2000 | – | –
